Published values from different studies.
Target: Mitogen-activated protein kinase kinase kinase 3 (MAP3K3, Homo sapiens, UniProt Q99759)
Residues used in one study (Q99759 1-626): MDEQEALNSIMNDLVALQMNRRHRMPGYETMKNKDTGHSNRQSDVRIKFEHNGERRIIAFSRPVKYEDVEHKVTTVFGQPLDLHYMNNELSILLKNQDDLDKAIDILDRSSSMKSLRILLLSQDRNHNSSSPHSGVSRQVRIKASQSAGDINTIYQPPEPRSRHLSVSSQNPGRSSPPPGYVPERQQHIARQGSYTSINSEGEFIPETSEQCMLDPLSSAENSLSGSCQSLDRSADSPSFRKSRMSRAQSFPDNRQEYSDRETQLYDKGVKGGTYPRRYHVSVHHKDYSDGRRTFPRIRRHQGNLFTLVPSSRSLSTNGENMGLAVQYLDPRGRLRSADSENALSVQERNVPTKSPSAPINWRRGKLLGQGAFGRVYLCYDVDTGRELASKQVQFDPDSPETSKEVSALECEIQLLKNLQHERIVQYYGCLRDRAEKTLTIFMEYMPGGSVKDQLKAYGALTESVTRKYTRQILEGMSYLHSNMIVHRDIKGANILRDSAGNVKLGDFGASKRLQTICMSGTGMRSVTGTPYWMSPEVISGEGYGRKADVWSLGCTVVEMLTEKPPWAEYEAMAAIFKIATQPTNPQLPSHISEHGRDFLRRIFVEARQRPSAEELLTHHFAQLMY

SMILES	read-out	method	concentration	remaining binding [%]
Cc1c(NC(=O)c2cc(C(N)=O)nc3cc(F)ccc23)c(C(F)(F)F)nn1Cc1ccc(C(C)(C)C)cc1	cell-free assay	competition with immobilised ligand	1 µM	100
O=C(NCC1CCOCC1)c1n[nH]cc1NC(=O)c1c(F)cccc1F	binding	competition with immobilised ligand	1 µM	96
C=CC(=O)N1CCC(C(=O)NCC(=O)N2CCN(c3nc(-c4cnc(N)nc4C(F)F)nc(N4CCOCC4)n3)CC2)CC1	binding	competition with immobilised ligand	1 µM	99
C[C@H]1CCN(c2nccc(-c3cnn4ncccc34)n2)C1	binding		1 µM	59
COc1ncc2cc3ccccc3nc2c1C#N	cell-free assay	competition with immobilised ligand	5 µM	95
O=C(c1ccc(Nc2ncc(Cl)c(-c3cc4ccccc4s3)n2)cc1)N1CCC(N2CCCC2)CC1	binding	competition with immobilised ligand	1 µM	34
CN(C)c1nccc(-c2cnc3ncccn23)n1	binding		1 µM	44
O=C(O)[C@H]1[C@H](Cn2nnc3ccccc3c2=O)CC[C@@H]1C(=O)c1ccc(OCCC2CCOCC2)cc1	cell-free assay	competition with immobilised ligand	1 µM	100
CC1CCCN1c1nccc(-c2cnn3ncccc23)n1 (stereo not shown)	binding		1 µM	97
C[C@@H]1CN(c2cc(-c3nn(C)c4ccc(OC5(C)CC5)cc34)ncn2)C[C@H](C)O1	cell-free assay	competition with immobilised ligand	1 µM	90
CCN1CCN(Cc2ccc(C(=O)Nc3ccc(C)c(Oc4ccc5c(c4)CC(=O)N5)c3)cc2C(F)(F)F)CC1	binding	competition with immobilised ligand	1 µM	100
Nc1ncc2c(n1)-c1c([nH]c3ccc(C#CC4CC4)cc13)CCCC2	binding	competition with immobilised ligand	1 µM	89
O=C(NCCCN1CCOCC1)c1ccc(Nc2ncc(Cl)c(-c3ccc(Cl)s3)n2)cc1	binding	competition with immobilised ligand	1 µM	3.6
CNC(=O)[C@@H]1CC[C@@H](n2c(-c3ccc4cnccc4c3)nc3ccc(C(=O)NCc4cccc(C(N)=O)c4)cc32)C1	binding	competition with immobilised ligand	1 µM	100
O=C(c1ccc(Nc2ncc(Cl)c(-c3ccc(Cl)s3)n2)cc1)N1CCC(N2CCCC2)CC1	binding	competition with immobilised ligand	1 µM	6.3
CN(C)c1nccc(-c2cnn3ncccc23)n1	binding		1 µM	100
CS(=O)(=O)NCC[C@H](NC(=O)c1cncc2c1cnn2-c1ccc(F)cc1)c1ccnc(S(C)(=O)=O)c1	cell-free assay	competition with immobilised ligand	1 µM	100
N[C@@H]1CCN(c2nccc(-c3cnn4ncccc34)n2)C1	binding		1 µM	100
CC(=O)N1CCC(c2ccc(C(=O)NC(=N)N)cc2C(F)(F)F)CC1	cell-free assay	competition with immobilised ligand	1 µM	90
CN(CCCC(F)(F)F)c1nccc(-c2cnn3ncccc23)n1	binding		1 µM	99
COc1ccc2c(O[C@@H]3C[C@H]4C(=O)N[C@]5(C(=O)O)CC5/C=C\CCCCC[C@H](NC(=O)OC5CCCC5)C(=O)N4C3)cc(-c3csc(NC(=O)C(C)C)n3)nc2c1C (stereo partly shown)	cell-free assay	competition with immobilised ligand	1 µM	79
COc1cnc(Nc2cccc(S(N)(=O)=O)c2)nc1N1CCN(c2ccccc2)C(=O)C1	binding	competition with immobilised ligand	1 µM	84
